STEP block: blocks human striatal-enriched tyrosine phosphatase; recombinant STEP, OMFP fluorogenic substrate, fluorescence; P54829; 360,000 tested, 0.25% active; AID 588621; inhibition, % at 20 µM;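 active = inhibition at 20 µM, scaled per plate between control wells, above about 37%, limit read from the data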;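 note: 0% = DMSO with enzyme and substrate and 100% = substrate only without enzyme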
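System: STEP phosphatase, cell-free reaction; Buffer or medium: Bis-Tris pH 6.0 buffer with DTT, detergent; Incubation: 20 min at room temperature, dark; Measured by: fluorescence, 480/540 nm.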
Scp-1 inhibitor: blocks human Scp-1 phosphatase activity; Q9GZU7; inhibition, % at 20 µM; 340,000 tested, 0.88% active; Recombinant Scp1, phosphopeptide, malachite green phosphate absorbance;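 active = inhibition above about 50% at 20 µM, limit read from the data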;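 note: plate controls were DMSO wells with enzyme for no effect and wells lacking enzyme for full effect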
Target sequence (Q9GZU7 76-261 limits assumed): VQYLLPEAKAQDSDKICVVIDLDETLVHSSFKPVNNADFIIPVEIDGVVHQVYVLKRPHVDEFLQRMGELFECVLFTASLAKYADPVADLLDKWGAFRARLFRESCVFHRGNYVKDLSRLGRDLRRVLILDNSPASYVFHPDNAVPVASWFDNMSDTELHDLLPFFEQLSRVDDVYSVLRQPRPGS
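System: truncated SCP-1 phosphatase (76-261aa); medium: Tris acetate buffer pH 5.5 with MgCl2 and Tween-20; incubation: 45 min room-temperature reaction, 5 min colour, 30 min stabiliser; compound: single 20 µM dose, 1% DMSO; reagent: Phosphorylated 17-residue peptide substrate; read-out: % inhibition at 20 µM; technique: colorimetric free-phosphate detection, absorbance 630 nm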
LMPTP inh: blocks human LMPTP phosphatase; recombinant LMPTP-A, OMFP fluorogenic substrate, fluorescence intensity; 360,000 tested, 0.22% active; inhibition, % at 20 µM; P24666; AID 651560;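 active = compounds that cut the enzyme signal by at least half of the control window in the single-dose screen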;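 note: plate controls were DMSO wells with enzyme plus substrate for no effect and substrate without enzyme for full effect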
Target sequence (P24666 whole entry, looked up): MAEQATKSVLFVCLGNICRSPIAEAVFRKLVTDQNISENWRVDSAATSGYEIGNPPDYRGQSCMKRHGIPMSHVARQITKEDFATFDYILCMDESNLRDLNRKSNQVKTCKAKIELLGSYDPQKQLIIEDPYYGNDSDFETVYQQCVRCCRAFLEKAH
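Buffer or medium: Bis-Tris pH 6.0, DTT, detergent; Assay system: LMPTP-A enzyme; Quantity: 0.625 nM enzyme; Detection: endpoint fluorescence intensity; Times: 50 min dark incubation at room temperature; Controls: substrate-only low control, DMSO enzyme-plus-substrate high control; Doses: single 20 µM dose; Read-out: percent inhibition versus substrate-only and uninhibited controls; Reagent: 400 µM OMFP.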
GRK2 aptamer HTS: human GRK2 inhibition via aptamer displacement; bead flow cytometry, FAM-aptamer displacement from GRK2; inhibition of aptamer binding, % at 10 µM; 330,000 tested, 0.59% active; AID 488847;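 active = inhibition of aptamer binding above 40%, roughly 3 SD of noise, on plates passing a quality check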;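 note: median bead fluorescence of bound FAM aptamer so fluorescent compounds give negative values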
SUMO1-SIM PPI: alters human SUMO1 binding to SIM partners | inhibition, % at 20 µM | 360,000 tested, 0.33% active | P63165 | SUMO1 binding to a labelled peptide, TR-FRET, 1 h; in the data active = inhibition above about 37%
Target sequence (P63165 whole entry, looked up): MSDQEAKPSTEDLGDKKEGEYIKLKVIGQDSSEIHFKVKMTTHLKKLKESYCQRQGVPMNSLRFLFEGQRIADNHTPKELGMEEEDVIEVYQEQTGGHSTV
DNMT1 block: blocks human DNA methyltransferase DNMT1; inhibition (reported as % activation of signal), % at 10 µM; P26358; DNMT1 molecular beacon, Hinp1I cleavage, fluorescence; 360,000 tested, 0.83% active; in the data active = inhibition above about 50%
GRK2 inh confirm: confirmation of human GRK2 inhibitors displacing RNA aptamer; shares compounds with GRK2 aptamer HTS; bead-bound GRK2, FAM-aptamer displacement, flow cytometry; aptamer displacement, % at 10 µM; 2,000 tested, 4% active;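 active = aptamer displacement above 40%, near three times the noise of non-fluorescent compounds, on plates passing quality checks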;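 note: negative values mostly reflect intrinsic compound fluorescence rather than true enhancement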
FAM quench CP1: quenches fluorescent RNA aptamer, GRK2 hit artifact; shares compounds with GRK2 aptamer HTS; Carboxyfluorescein RNA aptamer on beads, flow cytometry quenching; active compounds read low; 2,000 tested, under 10 active; AID 504580; fluorescence response (% of DMSO), % at 10 µM;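 active = compounds that quench the bead-bound fluorescent RNA probe, cutting fluorescence to under half of the solvent control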;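 note: counterscreen run without GRK2 so only probe quenching by compound is measured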
GRK2 CP2: human GRK2 inhibition confirmation, cherry pick 2 | shares compounds with GRK2 aptamer HTS | bead-bound GRK2, FAM-aptamer displacement, flow cytometry | inhibition of aptamer binding, % at 10 µM | 360 tested, under 10 active;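 active = inhibition of aptamer binding above 40%, about triple the noise seen with nonglowing compounds, on plates passing quality control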;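 note: negative values mostly come from compounds that fluoresce themselves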
FAM quench CP2: counter-screen for GRK2 binding hits: quenchers of fluorescent RNA aptamer; shares compounds with GRK2 aptamer HTS; carboxyfluorescein RNA aptamer beads, flow cytometry quenching; active compounds read low; fluorescence response vs DMSO, % at 10 µM; 360 tested, under 10 active; AID 588494;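 active = response vs DMSO under 50%, meaning signal dropped by over half, treated as fluorescence quencher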;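 note: labelled aptamer on streptavidin beads without GRK2 as a quench counter-screen; 100% = bead fluorescence of DMSO wells and lower means quenching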
* = called active by the depositor. An excerpt weighted towards active compounds, which were near 2.1% of everything screened.

Screening CC(=O)O[C@H]1[C@@H](O)[C@H](O)[C@H](Oc2c(O)c(C)c3c4c2[C@@H](C)CC[C@@H]4[C@@H](C)C[C@@H]3C=C(C)C)O[C@H]1C returned STEP block -4.0, LMPTP inh 1.7, SUMO1-SIM PPI 4.2 and DNMT1 block -14.1.
`CC1CN(S(=O)(=O)c2cccc(C(=O)Nc3ccc(S(=O)(=O)Nc4ncccn4)cc3)c2)CC(C)O1` (centres undefined) gave STEP block -1.8, Scp-1 inhibitor -10.4, LMPTP inh -1.0, SUMO1-SIM PPI 0.9 and DNMT1 block 3.9.
For CCC(=O)c1ccc(OCC(O)CN2CCc3ccccc3C2)cc1 (centres undefined) the results were STEP block -1.6, Scp-1 inhibitor -3.7, LMPTP inh -2.9, GRK2 aptamer HTS 54.0*, SUMO1-SIM PPI 5.6, DNMT1 block -0.7, GRK2 inh confirm -0.6 and FAM quench CP1 103.3.
Screening Cc1cccc(NC(=O)CSc2nnc(-c3ccco3)c(-c3ccco3)n2)c1 returned STEP block 2.8, Scp-1 inhibitor 39.1, LMPTP inh 11.2, SUMO1-SIM PPI 10.6 and DNMT1 block 35.2.
Screening CC(Cl)C(=O)Nc1ncc(C(F)(F)F)cc1Cl (centres undefined) returned STEP block -2.6, Scp-1 inhibitor 0.2, LMPTP inh -0.3, GRK2 aptamer HTS 52.0*, SUMO1-SIM PPI -2.4, DNMT1 block 1.6, GRK2 inh confirm -0.7 and FAM quench CP1 100.8.
`CC(=O)OCCc1[nH]c2ccccc2c1C` gave STEP block 3.0, Scp-1 inhibitor -1.0, LMPTP inh -3.1, GRK2 aptamer HTS 4.0, SUMO1-SIM PPI 4.3 and DNMT1 block 3.6.
`O=C(Cn1cc(C(=O)c2cccs2)c2ccccc21)NCc1ccc2c(c1)OCO2` gave STEP block -0.3, Scp-1 inhibitor -14.6, LMPTP inh 1.9, GRK2 aptamer HTS 69.0*, SUMO1-SIM PPI -1.8, DNMT1 block -9.8, GRK2 inh confirm -1.6 and FAM quench CP1 99.5.
For Cc1ccc(S(=O)(=O)N2C[C@H]3n4c(=O)ccc(=O)n4C[C@H](OC(=O)NCc4ccco4)[C@@]3(O)C2)cc1 the results were STEP block -1.3, LMPTP inh -1.2, SUMO1-SIM PPI 0.1 and DNMT1 block 2.5.
COc1ccc(CNC(=O)C[C@@H]2C=C[C@@H](NS(=O)(=O)c3cccc(OC)c3)[C@@H](CO)O2)cc1 was read as LMPTP inh -1.1 and SUMO1-SIM PPI 6.5.
`CCOc1ccc(Oc2ccc(NC(=O)[C@@H](NC(N)=O)[C@@H](C)CC)cc2)cc1` gave STEP block 2.4, Scp-1 inhibitor -10.6, LMPTP inh -0.2, GRK2 aptamer HTS 96.0*, SUMO1-SIM PPI -2.8, DNMT1 block 33.0, GRK2 inh confirm 5.8 and FAM quench CP1 98.4.
Screening CCOc1cc(/C=C2/C(=O)N(c3ccccc3)N=C2C)ccc1OC(=O)c1ccco1 returned STEP block 18.5, Scp-1 inhibitor 0.4, LMPTP inh 8.9, GRK2 aptamer HTS 2.0, SUMO1-SIM PPI 7.1 and DNMT1 block -2.7.
`O=C(Nc1cccc(Cn2cccn2)c1)c1cc2c(s1)CCCC2` gave STEP block -0.2, Scp-1 inhibitor -2.2, LMPTP inh 0.5, GRK2 aptamer HTS 94.0*, SUMO1-SIM PPI -1.9, DNMT1 block -8.2, GRK2 inh confirm -1.0 and FAM quench CP1 94.5.
For O=C(N/N=C/c1cccc2ccccc12)c1cc2ccccc2o1 the results were STEP block -2.1, Scp-1 inhibitor 7.0, LMPTP inh 0.8, SUMO1-SIM PPI -2.1 and DNMT1 block 0.7.

Source: PubChem BioAssay
